Twelve molecules from ChEMBL document CHEMBL1122991, “[(Aminomethyl)aryloxy]acetic acid esters. A new class of high-ceiling diuretics. 4. Substituted 6,7-dichloro-2,3-dihydrobenzofurans derived by ring annelation” (1985) can be followed below.

Activity calls are given as the source filed them. The rule behind the calls is not given here.

In experiment [1] the test system is Rattus norvegicus. Nature of the experiment: Natriuretic potency was evaluated as oral dose required to produce an excretion of 2 mequiv of Na+/Kg of rat body weight; IA means Inactive. In kind it is functional, organism-based. The method in brief: (§1)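 Oral gavage in female rats fed glucose and water overnight. DOCA 5 mg sc is given 2 h before dosing, and rats are loaded with isotonic NaCl-KCl (40:60) to 3% body weight right after dosing. Na+ excretion is collected over 4 h, four rats/dose. ED2 is taken from a linear regression of Na+ excretion vs log dose.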

Experiment [2] has as its system Rattus norvegicus. Nature of the experiment: Natriuretic potency was evaluated as oral dose required to produce an excretion of 2 mequiv of Na+/Kg of rat body weight. In kind it is functional. The method in brief: as §1
For experiment [3], the system named is Rattus norvegicus. Kind of experiment: Natriuretic potency was evaluated as oral dose required to produce an excretion of 2 mequiv of Na+/Kg of rat body weight, ED2 value based on N=4 rats/dose. It counts as functional. The method in brief:
as §1

The subject of a further experiment is Canis familiaris. Kind of experiment: Natriuretic potency was evaluated as oral dose required to produce an excretion of 2 mequiv of Na+/Kg of dog body weight, ED5 value based on N=2 dogs/dose. It counts as functional, Canis lupus familiaris. A digest of the protocol:
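Conscious nonloaded female dogs dosed orally, two dogs/dose. ED5 is derived from a linear regression of Na+ excretion vs log dose.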

For experiment [4], the species on record is Rattus norvegicus. Nature of the experiment: Fractional delivery of Na+ to puncture site (percent of filtered load) of early distal tubular segments in the exposed kidney. In kind it is functional. The method in brief:
(§2)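 Male adult Sprague-Dawley rats prepared for free-flow micropuncture, infused with Ringer's solution at 2 mL/100 g per h plus [3H]inulin (100 μCi/h). Early and late distal tubular fluid sampled from the exposed kidney during control periods and after a single iv bolus of 0.1 mg/kg given over 20–30 s. Control and treated groups compared by unpaired t test.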

The species entered for experiment [5] is Rattus norvegicus. Kind of experiment: Tubular fluid-to-plasma concentration ratio for inulin of early distal tubular segments in the exposed kidney. It counts as functional. The method in brief:
as §2

For experiment [6], the species on record is Rattus norvegicus. Kind of experiment: Single nephron glomerular filtration rate of late distal tubular segments in the exposed kidney. In kind it is functional. The method in brief: as §2
The species entered for experiment [7] is Rattus norvegicus. Kind of experiment: Fractional excretion of Na+ (percent of filtered load) in rat. In kind it is functional. The method in brief: (§3)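 Male adult Sprague-Dawley rats infused with Ringer's solution at 2 mL/100 g per h plus [3H]inulin (100 μCi/h). Two 30-min urine collections with midpoint blood samples form the control period. A single iv bolus of 0.1 mg/kg is given over 20–30 s, and 30 min later two more 30-min periods follow, with iv fluid replacement. Urine volume, Na+, K+ and inulin counts are measured, and GFR and fractional excretion are calculated by standard formulae. Paired t test, n = 8.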

The species named for experiment [8] is Rattus norvegicus. Kind of experiment: Urine flow rate of early distal tubular segments in the exposed kidney. It counts as functional. The method in brief: as §2
The species entered for experiment [9] is Rattus norvegicus. Nature of the experiment: Tubular fluid-to-plasma concentration ratio for inulin of late distal tubular segments in the exposed kidney. It counts as functional. A digest of the protocol:
as §2

For experiment [10], the species on record is Rattus norvegicus. Kind of experiment: Glomerular filtration rate (per one kidney) per 100 g body weight of rat. In kind it is functional. The method in brief:
as §3

For experiment [11], the species on record is Rattus norvegicus. Nature of the experiment: Urine flow rate per kidney was evaluated in rat. In kind it is functional. A digest of the protocol: as §3
Experiment [12] is filed under the species Rattus norvegicus. Nature of the experiment: Na+ concentration in plasma sample of rat. In kind it is functional, organism-based. The method in brief: as §3
The species named for experiment [13] is Rattus norvegicus. Nature of the experiment: Fractional delivery of K+ to puncture site (percent of filtered load) of late distal tubular segments in the exposed kidney. In kind it is functional. A digest of the protocol:
as §2

The species entered for experiment [14] is Rattus norvegicus. Kind of experiment: K+ concentration in plasma sample of rat. It counts as functional, organism-based. The method in brief: as §3
The species entered for experiment [15] is Rattus norvegicus. Kind of experiment: Fractional excretion of K+ (percent of filtered load) in rat. In kind it is functional. The method in brief:
as §3

Experiment [16] is filed under the species Rattus norvegicus. Kind of experiment: Fractional delivery of K+ to puncture site (percent of filtered load) of early distal tubular segments in the exposed kidney. In kind it is functional. A digest of the protocol:
as §2

Experiment [17] can be described thus: Ratio of number of tubules/number of rats of late distal tubular segments in the exposed kidney. In kind it is functional.
The species named for experiment [18] is Rattus norvegicus. Nature of the experiment: Urine flow rate of late distal tubular segments in the exposed kidney. It counts as functional. A digest of the protocol:
as §2

The species entered for experiment [19] is Rattus norvegicus. Kind of experiment: Fractional delivery of Na+ to puncture site (percent of filtered load) of late distal tubular segments in the exposed kidney. It counts as functional. The method in brief: as §2
The species named for experiment [20] is Rattus norvegicus. Nature of the experiment: Single nephron glomerular filtration rate of early distal tubular segments in the exposed kidney. In kind it is functional. The method in brief:
as §2

Experiment [21] is filed under the species Rattus norvegicus. Kind of experiment: Urine-to-plasma concentration ratio for inulin in rat. It counts as functional. The method in brief: as §3

With `NCc1cc(C(=O)c2cc3c(c(Cl)c2Cl)OC(C(=O)O)C3)ccc1O` (centres undefined), in the experiment with Rattus norvegicus [1], the ED2 result was “inactive”.

Regarding `CCOC(=O)C1Cc2cc(C(=O)c3cc(CN(C)C)c(O)c(CN(C)C)c3)c(Cl)c(Cl)c2O1` (centres undefined), the ED2 with Rattus norvegicus [2] was determined as 1.82 mg/kg.

Turning to `NCc1cc(C(=O)c2cc3c(c(Cl)c2Cl)OC(C(N)=O)C3)ccc1O` (centres undefined), in the experiment with Rattus norvegicus [2], the ED2 came to 2.95 mg/kg.

As for `NCc1cc(Cc2cc3c(c(Cl)c2Cl)OC(CO)C3)ccc1O` (centres undefined), in the experiment with Rattus norvegicus [2], the ED2 turned out to be 10.2 mg/kg.

On to `NS(=O)(=O)c1cc(C(=O)O)cc(N2CCCC2)c1Oc1ccccc1` [PIRETANIDE], for which the ED2 in the experiment on Rattus norvegicus [3] is 0.89 mg/kg. Further, the ED5 with Canis familiaris amounted to 0.25 mg/kg.

In the case of `CCCCNc1cc(C(=O)O)cc(S(N)(=O)=O)c1Oc1ccccc1` [BUMETANIDE], in the experiment on Rattus norvegicus [3], the ED2 was 8.5 mg/kg. For the same molecule, the ED5 in the experiment with Canis familiaris is 0.15 mg/kg.

For the molecule `CCOC(=O)C1Cc2cc(Cc3ccc(O)c(CN)c3)c(Cl)c(Cl)c2O1` (centres undefined), in the experiment with Rattus norvegicus [2], the ED2 was 8 mg/kg.

With `CCOC(=O)C1Cc2cc(C(=O)c3ccc(O)c(CN)c3)c(Cl)c(Cl)c2O1` (centres undefined), the FD was 13.6% in the experiment filed under Rattus norvegicus [4], 23.6% in the experiment listed under Rattus norvegicus [13], 23% in the experiment filed under Rattus norvegicus [16] and 8.1% in the experiment filed under Rattus norvegicus [19]. The TF/P is 4.39 in the experiment listed under Rattus norvegicus [5] and 8.48 in the experiment listed under Rattus norvegicus [9]. In addition, the values for the SNGFR in the experiment filed under Rattus norvegicus [6] and in the experiment filed under Rattus norvegicus [20] were 33.9 nL/min and 35.7 nL/min, respectively. Also, the results for the FE in the experiment filed under Rattus norvegicus [7] and in the experiment listed under Rattus norvegicus [15] were 6.3% and 54.6%, respectively. Also, the Rate in the experiment filed under Rattus norvegicus [8] turned out to be 8.2 nL/min; in the experiment listed under Rattus norvegicus [11] it was 67.6 µL/min; in the experiment listed under Rattus norvegicus [18], 4.6 nL/min. In the experiment filed under Rattus norvegicus [10], this molecule gave a GFR of 0.46 mL/min. The Plasma in the experiment filed under Rattus norvegicus [12] is 144 mM; in the experiment filed under Rattus norvegicus [14], 3.57 mM. Further, the Ratio in [17] amounted to 8. In addition, the ED2 with Rattus norvegicus [3] amounted to 0.12 mg/kg. For the same molecule, in the experiment listed under Rattus norvegicus [21], the U/P turned out to be 19.7. Moreover, the ED5 in the experiment with Canis familiaris was 0.11 mg/kg.

`CCOC(=O)C1Cc2cc(C(=O)c3cc(Cl)c(O)c(CN)c3)c(Cl)c(Cl)c2O1` (centres undefined): the ED2 with Rattus norvegicus [2] stood at 21.5 mg/kg.

Regarding `NCc1cc(C(=O)c2cc3c(c(Cl)c2Cl)OC(CO)C3)ccc1O` (centres undefined), in the experiment with Rattus norvegicus [2], the ED2 came out at 0.95 mg/kg.

In the case of `CCOC(=O)C1Cc2cc(Cc3cc(CN)c(O)c(CN)c3)c(Cl)c(Cl)c2O1` (centres undefined), the ED2 in the experiment on Rattus norvegicus [2] was determined as 49 mg/kg.

On to `NS(=O)(=O)c1cc(C(=O)O)c(NCc2ccco2)cc1Cl` [FUROSEMIDE], for which, in the experiment with Rattus norvegicus [3], the ED2 turned out to be 9.5 mg/kg. For the same molecule, in the experiment on Canis familiaris, the ED5 was 3.5 mg/kg.
